PubChem BioAssay
Calls of active or inactive are those of the source.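 The calls were made as follows, unless noted: active = viability at or below 30% in both replicate assays; inconclusive = viability at or below 30% in just one of the two assays; inactive = the rest.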

Assays:
[1] = Her2 expression decrease, cell viability multiplex – SKBR3 breast tumor cells, AlphaScreen, ATP viability, primary screen (AID 461;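 active = Her2 level under about 52% in both replicate screens, with viability over 70% of control, limit read from the data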;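 as to Her2 level: lower value means less Her2 protein in the cells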;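 as to viability: percent of carrier control wells set as 100% viability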); conditions: SKBR3 Her2 protein level, 18-24 h, measured here: SKBR3 viability, ATP luminescence, at 10 µM
[2] = biological target: Receptor tyrosine-protein kinase erbB-2 (Homo sapiens) (UniProt P04626); assay: as above; conditions: 18-24 h, at 10 µM, stronger effect = lower value
[3] = reduced viability of SK-BR-3 breast cancer cells – cell-based, 24 h, human, pilot screen (AID 572;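 active = viability at or below 10% of carrier control in both of two separate runs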;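 also: compound exposure lasted between 18 and 24 h rather than exactly 24 h; 100% = carrier-treated control wells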); conditions: SK-BR-3 viability, CellTiter-Glo luminescence, at 10 µM, stronger effect = lower value
[4] = HUVEC growth inhibition – cell-based, human, primary screen (AID 575); conditions: HUVEC proliferation, CellTiter-Glo luminescence, 72 h; at 10 µM; stronger effect = lower value;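 also: 100% = median of untreated cell wells with 0.1% DMSO on each plate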
Summary of the method: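 Test system: primary human umbilical vein endothelial cells. Quantity: 1250 cells/well. Compound: single 10 µM dose, 0.1% DMSO, from 5x medium stock. Timing: 72 h treatment at 37 °C. Detection: ATP-based CellTiter-Glo luminescent read. Benchmarks: vehicle and MePR control wells. Format: 384-well plates coated with collagen.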

[5] = H69AR cell proliferation blockers – human, duplicate replicates, primary screen (AID 580;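 active = viability at or under a set limit in both replicates, limit being median viability minus 3 SD, cut at about 48% in these data, passing the limit was not always enough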;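 also: 100% = mean luminescence of untreated wells and 0% = no signal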); conditions: H69AR lung tumor cells viability, ATP luminescence, 72 h; at 10 µM; stronger effect = lower value
[6] = MRP1 drug-resistance reversers in H69AR cells – cell-based, doxorubicin co-treatment, pilot screen (AID 601;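 active = viability loss from added drug above about 55%, and viability with drug at most 40%, in both replicates, limit read from the data, passing the limit was not always enough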); conditions: CellTiter-Glo, 72 h, at 10 µM; for differential viability (reversal): stronger effect = higher value
[7] = yeast transport mutant growth inhibition pilot in 384-well plates, post-Golgi transport modulator project (AID 636; in the data active = inhibition above about 31%); conditions: absorbance 615 nm, about 18 h, stronger effect = higher value
[8] = growth suppression of yeast trafficking mutant, preliminary HTS, modulators of trafficking downstream of Golgi apparatus project, 1536-format plate, OD 615 nm (AID 637; in the data active = inhibition above about 30%); conditions: yeast transport mutant growth, absorbance 615 nm, 18 h; stronger effect = higher value
[9] = H69AR cells + 2 uM doxorubicin, measured here: viability with 2 uM doxorubicin, stronger effect = lower value
[10] = H69AR cells, compound alone cytotoxicity

Sequence of Receptor tyrosine-protein kinase erbB-2 (Homo sapiens) (P04626 whole entry, looked up): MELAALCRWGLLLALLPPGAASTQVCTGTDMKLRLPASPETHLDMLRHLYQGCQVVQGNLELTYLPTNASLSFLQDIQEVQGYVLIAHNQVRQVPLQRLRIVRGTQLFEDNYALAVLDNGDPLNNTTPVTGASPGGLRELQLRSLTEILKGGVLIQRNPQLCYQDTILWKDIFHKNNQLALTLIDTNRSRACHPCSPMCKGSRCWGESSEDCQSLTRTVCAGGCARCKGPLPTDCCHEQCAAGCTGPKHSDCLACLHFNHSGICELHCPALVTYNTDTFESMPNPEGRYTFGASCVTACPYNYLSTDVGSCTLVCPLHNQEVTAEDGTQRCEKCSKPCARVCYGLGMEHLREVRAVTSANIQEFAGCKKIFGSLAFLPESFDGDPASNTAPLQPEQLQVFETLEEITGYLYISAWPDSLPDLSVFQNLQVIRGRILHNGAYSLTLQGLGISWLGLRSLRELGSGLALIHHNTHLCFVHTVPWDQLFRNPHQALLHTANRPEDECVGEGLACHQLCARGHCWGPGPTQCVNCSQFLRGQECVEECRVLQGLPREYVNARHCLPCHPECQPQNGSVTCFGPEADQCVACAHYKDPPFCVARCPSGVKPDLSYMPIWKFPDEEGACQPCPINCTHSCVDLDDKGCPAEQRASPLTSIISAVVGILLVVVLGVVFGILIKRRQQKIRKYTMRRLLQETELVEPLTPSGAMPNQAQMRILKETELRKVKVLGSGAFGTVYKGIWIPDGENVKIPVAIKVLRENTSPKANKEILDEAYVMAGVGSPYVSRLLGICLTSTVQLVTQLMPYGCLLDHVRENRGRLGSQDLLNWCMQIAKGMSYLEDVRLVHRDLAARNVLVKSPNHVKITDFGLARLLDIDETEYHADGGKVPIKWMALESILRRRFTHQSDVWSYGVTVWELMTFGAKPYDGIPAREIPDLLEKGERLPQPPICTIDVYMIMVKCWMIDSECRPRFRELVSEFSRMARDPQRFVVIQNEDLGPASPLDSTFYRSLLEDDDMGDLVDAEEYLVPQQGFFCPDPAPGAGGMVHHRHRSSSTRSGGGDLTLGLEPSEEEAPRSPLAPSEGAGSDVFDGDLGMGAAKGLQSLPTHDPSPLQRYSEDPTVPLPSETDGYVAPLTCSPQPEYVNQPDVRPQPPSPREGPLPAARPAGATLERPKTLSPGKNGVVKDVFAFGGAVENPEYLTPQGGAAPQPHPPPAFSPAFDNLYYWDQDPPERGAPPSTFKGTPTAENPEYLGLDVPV

Compound: COc1cccc(-n2nnnc2SCC(=O)NCc2ccco2)c1
- viability [1]: 117%
- Her2 level [2]: 92.5% (inactive)
- viability [3]: 117% (inactive)
- viability [4]: 90.5% (inactive)
- viability [5]: 83.2% (inactive)
- differential viability (reversal) ([6]; H69AR cells + 2 uM doxorubicin): 5.98% (inactive)
- viability [6, 9]: 77.2%
- viability [6, 10]: 83.2%
- inhibition [7]: -4.8% (inactive)
- inhibition [8]: 4.52% (inactive)

Compound: O=C(CCCCC(=O)NCc1cccs1)NCc1cccs1
- viability [1]: 95.5%
- Her2 level [2]: 106% (inactive)
- viability [3]: 95.5% (inactive)
- viability [4]: 99.7% (inactive)
- viability [5]: 97.8% (inactive)
- differential viability (reversal) ([6]; H69AR cells + 2 uM doxorubicin): 0.77% (inactive)
- viability [6, 9]: 97%
- viability [6, 10]: 97.8%
- inhibition [7]: 1.2% (inactive)
- inhibition [8]: -7.42% (inactive)

Compound: COC(=O)c1ccccc1NC(=O)C1CCCCC1C(=O)O (stereo not given)
- viability [1]: 103%
- Her2 level [2]: 116% (inactive)
- viability [3]: 103% (inactive)
- viability [4]: 91% (inactive)
- viability [5]: 90.3% (inactive)
- differential viability (reversal) ([6]; H69AR cells + 2 uM doxorubicin): -1.56% (inactive)
- viability [6, 9]: 91.8%
- viability [6, 10]: 90.3%
- inhibition [7]: -2.93% (inactive)
- inhibition [8]: -9.52% (inactive)

Compound: CCCS(=O)(=O)N1CCC(C(=O)N2CCCC2)CC1
- viability [1]: 112%
- Her2 level [2]: 93% (inactive)
- viability [3]: 112% (inactive)
- viability [4]: 115% (inactive)
- viability [5]: 95% (inactive)
- differential viability (reversal) ([6]; H69AR cells + 2 uM doxorubicin): 3.92% (inactive)
- viability [6, 9]: 91.1%
- viability [6, 10]: 95%
- inhibition [7]: -3.55% (inactive)
- inhibition [8]: -0.82% (inactive)

Compound: CCc1ccc(CNCc2cccnc2)cc1
- viability [1]: 91%
- Her2 level [2]: 100% (inactive)
- viability [3]: 91% (inactive)
- viability [4]: 91.2% (inactive)
- viability [5]: 92.4% (inactive)
- differential viability (reversal) ([6]; H69AR cells + 2 uM doxorubicin): 6.96% (inactive)
- viability [6, 9]: 85.4%
- viability [6, 10]: 92.4%
- inhibition [7]: -1.82% (inactive)
- inhibition [8]: -2% (inactive)

Compound: O=C(CSc1nnc2ccccn12)NCCN1C(=O)CSC1=O
- viability [1]: 134%
- Her2 level [2]: 85.5% (inactive)
- viability [3]: 134% (inactive)
- viability [4]: 92.5% (inactive)
- viability [5]: 105% (inactive)
- differential viability (reversal) ([6]; H69AR cells + 2 uM doxorubicin): 11.8% (inactive)
- viability [6, 9]: 93.6%
- viability [6, 10]: 105%
- inhibition [7]: -3.64% (inactive)
- inhibition [8]: -0.32% (inactive)

Compound: CN(C)/C=C1\N=C(c2ccc3c(c2)OCO3)OC1=O
- viability [1]: 91%
- Her2 level [2]: 94.5% (inactive)
- viability [3]: 91% (inactive)
- viability [4]: 94.4% (inactive)
- viability [5]: 98.1% (inactive)
- differential viability (reversal) ([6]; H69AR cells + 2 uM doxorubicin): 21.1% (inactive)
- viability [6, 9]: 76.9%
- viability [6, 10]: 98.1%
- inhibition [7]: -1.56% (inactive)
- inhibition [8]: -4.5% (inactive)

Compound: COc1cccc(NC(=O)Cc2nnc(SCC(=O)c3ccccc3)n2C)c1
- viability [1]: 92%
- Her2 level [2]: 83.5% (inactive)
- viability [3]: 92% (inactive)
- viability [4]: 85% (inactive)
- viability [5]: 68.1% (inactive)
- differential viability (reversal) ([6]; H69AR cells + 2 uM doxorubicin): 8.65% (inactive)
- viability [6, 9]: 59.4%
- viability [6, 10]: 68.1%
- inhibition [7]: -2.24% (inactive)
- inhibition [8]: -3.49% (inactive)

Compound: COc1cc(=O)[nH]c(SCc2c(F)c(F)c(F)c(F)c2F)n1
- viability [1]: 95%
- Her2 level [2]: 95.5% (inactive)
- viability [3]: 95% (inactive)
- viability [4]: 94% (inactive)
- viability [5]: 91.5% (inactive)
- differential viability (reversal) ([6]; H69AR cells + 2 uM doxorubicin): -1.69% (inactive)
- viability [6, 9]: 93.2%
- viability [6, 10]: 91.5%
- inhibition [7]: -5.6% (inactive)
- inhibition [8]: -10% (inactive)

Compound: O=C(CSc1ncnc2c1oc1ccccc12)Nc1ccccc1C(F)(F)F
- viability [1]: 118%
- Her2 level [2]: 126% (inactive)
- viability [3]: 118% (inactive)
- viability [4]: 86.8% (inactive)
- viability [5]: 95.8% (inactive)
- differential viability (reversal) ([6]; H69AR cells + 2 uM doxorubicin): 8.15% (inactive)
- viability [6, 9]: 87.6%
- viability [6, 10]: 95.8%
- inhibition [7]: -5.6% (inactive)
- inhibition [8]: -2% (inactive)

Compound: CC(=O)c1c(C)[nH]c(C(=O)Nc2ccc3c(c2)OCCO3)c1C
- viability [1]: 102%
- Her2 level [2]: 92% (inactive)
- viability [3]: 102% (inactive)
- viability [4]: 86.1% (inactive)
- viability [5]: 92.9% (inactive)
- differential viability (reversal) ([6]; H69AR cells + 2 uM doxorubicin): 18.1% (inactive)
- viability [6, 9]: 74.8%
- viability [6, 10]: 92.9%
- inhibition [7]: -0.26% (inactive)
- inhibition [8]: 2.42% (inactive)

Compound: Cc1cc(C)c(OCC(=O)Nc2ccc3c(c2)OCO3)cc1C
- viability [1]: 106%
- Her2 level [2]: 116% (inactive)
- viability [3]: 106% (inactive)
- viability [4]: 92% (inactive)
- viability [5]: 84.5% (inactive)
- differential viability (reversal) ([6]; H69AR cells + 2 uM doxorubicin): -3.51% (inactive)
- viability [6, 9]: 88%
- viability [6, 10]: 84.5%
- inhibition [7]: -4% (inactive)
- inhibition [8]: -11.4% (inactive)

Compound: CCC(C)NC(=O)c1cc(-c2ccc(OC)cc2)on1 (stereo not given)
- viability [1]: 106%
- Her2 level [2]: 94% (inactive)
- viability [3]: 106% (inactive)
- viability [4]: 118% (inactive)
- viability [5]: 89.8% (inactive)
- differential viability (reversal) ([6]; H69AR cells + 2 uM doxorubicin): 0.48% (inactive)
- viability [6, 9]: 89.3%
- viability [6, 10]: 89.8%
- inhibition [7]: -8.24% (inactive)
- inhibition [8]: 1.33% (inactive)

Compound: CCN(CC)S(=O)(=O)c1ccc(Br)c(OC)c1
- viability [1]: 106%
- Her2 level [2]: 84% (inactive)
- viability [3]: 106% (inactive)
- viability [4]: 90.4% (inactive)
- viability [5]: 96.3% (inactive)
- differential viability (reversal) ([6]; H69AR cells + 2 uM doxorubicin): 5.01% (inactive)
- viability [6, 9]: 91.3%
- viability [6, 10]: 96.3%
- inhibition [7]: -6.89% (inactive)
- inhibition [8]: -2.13% (inactive)

Compound: CC(C)OC(=O)c1cc(=O)[nH]c2ccccc12
- viability [1]: 128%
- Her2 level [2]: 79% (inactive)
- viability [3]: 128% (inactive)
- viability [4]: 95.7% (inactive)
- viability [5]: 102% (inactive)
- differential viability (reversal) ([6]; H69AR cells + 2 uM doxorubicin): 21.9% (inactive)
- viability [6, 9]: 80.7%
- viability [6, 10]: 102%
- inhibition [7]: -2.47% (inactive)
- inhibition [8]: -2.22% (inactive)

Compound: CCCSc1nc2c(c(=O)[nH]c(=O)n2C)n1CCc1ccccc1
- viability [1]: 89.5%
- Her2 level [2]: 92% (inactive)
- viability [3]: 89.5% (inactive)
- viability [4]: 83.8% (inactive)
- viability [5]: 86.8% (inactive)
- differential viability (reversal) ([6]; H69AR cells + 2 uM doxorubicin): -9.79% (inactive)
- viability [6, 9]: 96.6%
- viability [6, 10]: 86.8%
- inhibition [7]: -7.47% (inactive)
- inhibition [8]: 7.42% (inactive)
